Measurements reported in ChEMBL document CHEMBL4190249, “Antiproliferative and apoptotic activities of sequence-specific histone acetyltransferase inhibitors” (Eur J Med Chem, 2017).
Activity calls are given as the source filed them. No cut-off for these calls is given here.

Assays:
[1] = target: T1, Histone acetyltransferase p300 (Homo sapiens, UniProt Q09472); experiment: Inhibition of p300 (unknown origin) at 1 to 5 uM sing H3 peptide and acetyl-coA as substrate by fluorometric assay
Summary of the method: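 Fluorometric HAT kit assay with recombinant p300 core domain as enzyme and acetyl-CoA plus H3 histone peptide as substrates. Released CoA-SH reacts with a developer, read at Ex/Em 535/587 nm. Effectors were tested at 1 and 5 μM. HeLa nuclear extract served as positive control, and 0.5% DMSO was set as 100% activity.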

A549 [2] = experiment: Antiproliferative activity against human A549 cells at 0.1 to 10 uM after 96 hrs by WST8 assay; type: functional, cell-based
Summary of the method: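 Cells seeded at 5×10^3 per well and grown 24 h at 37°C, 5% CO2. A549 medium was DMEM with 10% FBS and 2 mM L-glutamine. SW620 medium had 10% FBS and 1% penicillin/streptomycin. Medium was then replaced with conjugate at 0.1, 1, 5 or 10 μM for 96 h. WST-8 reagent was added and absorbance read at 450 nm. Results are mean ± SD.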

[3] = target: T1, Histone acetyltransferase p300; experiment: Inhibition of p300 (unknown origin) using H3 peptide and acetyl-coA as substrate by fluorometric assay
Summary of the method: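 Fluorometric HAT kit assay with recombinant p300 core domain as enzyme and acetyl-CoA plus H3 histone peptide as substrates. Effectors were tested at 1 and 5 μM. HeLa nuclear extract served as positive control, and 0.5% DMSO was set as 100% activity.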

dsDNA [4] = experiment: Binding affinity to 5'-ACTTATTCCATATAGA-3'/3'-TGAATAAGGTATATCT-5' dsDNA (unknown origin) assessed as change in melting temperature at 2.5 uM by spectrophotometric method; type: nucleic-acid assay
dsDNA [5] = experiment: Binding affinity to 5'-ACTTATCCACTATAGA-3'/3'-TGAATAGGTGATATCT-5' dsDNA (unknown origin) assessed as change in melting temperature at 2.5 uM by spectrophotometric method; type: nucleic-acid assay
[6] = target: Cellular tumor antigen p53 (Homo sapiens) (UniProt P04637); experiment: Activation of p53 in human A549 cells assessed as upregulation of SPATA18 gene expression at 2 uM after 48 hrs by microarray analysis relative to control; type: cell-based
Summary of the method: (§1)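 A549 cells plated at 2×10^5 cells/well, treated 48 h at 2 μM, with DMSO vehicle as control. Whole-genome transcriptional profiling followed the manufacturer's protocol. Total RNA integrity was checked by Bioanalyzer before arraying.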

[7] = target: Cellular tumor antigen p53 (Homo sapiens) (UniProt P04637); experiment: Activation of p53 in human A549 cells assessed as upregulation of EDA2R gene expression at 2 uM after 48 hrs by microarray analysis relative to control; type: cell-based; summary of the method: as §1
A549 [8] = experiment: Upregulation of ABCA12 gene expression in human A549 cells at 2 uM after 48 hrs by microarray analysis relative to control; type: functional; summary of the method: as §1
[9] = target: Cellular tumor antigen p53 (Homo sapiens) (UniProt P04637); experiment: Activation of p53 in human A549 cells assessed as upregulation of BTG2 gene expression at 2 uM after 48 hrs by microarray analysis relative to control; type: cell-based; summary of the method: as §1
A549 [10] = experiment: Upregulation of MIR3189 gene expression in human A549 cells at 2 uM after 48 hrs by microarray analysis relative to control; type: functional; summary of the method: as §1
A549 [11] = experiment: Upregulation of CDKN1A gene expression in human A549 cells at 2 uM after 48 hrs by microarray analysis relative to control; type: functional; summary of the method: as §1
A549 [12] = experiment: Upregulation of SULF2 gene expression in human A549 cells at 2 uM after 48 hrs by microarray analysis relative to control; type: functional; summary of the method: as §1
A549 [13] = experiment: Upregulation of WDR63 gene expression in human A549 cells at 2 uM after 48 hrs by microarray analysis relative to control; type: functional; summary of the method: as §1
[14] = target: Cellular tumor antigen p53 (Homo sapiens) (UniProt P04637); experiment: Activation of p53 in human A549 cells assessed as upregulation of FDXR gene expression at 2 uM after 48 hrs by microarray analysis relative to control; type: cell-based; summary of the method: as §1
[15] = target: Cellular tumor antigen p53 (Homo sapiens) (UniProt P04637); experiment: Activation of p53 in human A549 cells assessed as upregulation of MDM2 gene expression at 2 uM after 48 hrs by microarray analysis relative to control; type: cell-based; summary of the method: as §1
A549 [16] = experiment: Upregulation of UIMC1 gene expression in human A549 cells at 2 uM after 48 hrs by microarray analysis relative to control; type: functional; summary of the method: as §1
A549 [17] = experiment: Upregulation of MIR4713 gene expression in human A549 cells at 2 uM after 48 hrs by microarray analysis relative to control; type: functional; summary of the method: as §1
[18] = target: Cellular tumor antigen p53 (Homo sapiens) (UniProt P04637); experiment: Activation of p53 in human A549 cells assessed as upregulation of SESN1 gene expression at 2 uM after 48 hrs by microarray analysis relative to control; type: cell-based; summary of the method: as §1
A549 [19] = experiment: Upregulation of SCARNA7 gene expression in human A549 cells at 2 uM after 48 hrs by microarray analysis relative to control; type: functional; summary of the method: as §1
A549 [20] = experiment: Upregulation of MIR3685 gene expression in human A549 cells at 2 uM after 48 hrs by microarray analysis relative to control; type: functional; summary of the method: as §1
[21] = target: Cellular tumor antigen p53 (Homo sapiens) (UniProt P04637); experiment: Activation of p53 in human A549 cells assessed as upregulation of CYFIP2 gene expression at 2 uM after 48 hrs by microarray analysis relative to control; type: cell-based; summary of the method: as §1
A549 [22] = experiment: Upregulation of POLH gene expression in human A549 cells at 2 uM after 48 hrs by microarray analysis relative to control; type: functional; summary of the method: as §1
[23] = target: Cellular tumor antigen p53 (Homo sapiens) (UniProt P04637); experiment: Activation of p53 in human A549 cells assessed as upregulation of TP53INP1 gene expression at 2 uM after 48 hrs by microarray analysis relative to control; type: cell-based; summary of the method: as §1
[24] = target: Cellular tumor antigen p53 (Homo sapiens) (UniProt P04637); experiment: Activation of p53 in human A549 cells assessed as upregulation of CD70 gene expression at 2 uM after 48 hrs by microarray analysis relative to control; type: cell-based; summary of the method: as §1
[25] = target: Cellular tumor antigen p53 (Homo sapiens) (UniProt P04637); experiment: Activation of p53 in human A549 cells assessed as upregulation of FAS gene expression at 2 uM after 48 hrs by microarray analysis relative to control; type: cell-based; summary of the method: as §1
A549 [26] = experiment: Upregulation of GDF15 gene expression in human A549 cells at 2 uM after 48 hrs by microarray analysis relative to control; type: functional; summary of the method: as §1
A549 [27] = experiment: Upregulation of GAS6-AS1 gene expression in human A549 cells at 2 uM after 48 hrs by microarray analysis relative to control; type: functional; summary of the method: as §1
A549 [28] = experiment: Upregulation of ANKRD1 gene expression in human A549 cells at 2 uM after 48 hrs by microarray analysis relative to control; type: functional; summary of the method: as §1
[29] = target: Cellular tumor antigen p53 (Homo sapiens) (UniProt P04637); experiment: Activation of p53 in human A549 cells assessed as upregulation of DDB2 gene expression at 2 uM after 48 hrs by microarray analysis relative to control; type: cell-based; summary of the method: as §1
A549 [30] = experiment: Upregulation of NEFL gene expression in human A549 cells at 2 uM after 48 hrs by microarray analysis relative to control; type: functional; summary of the method: as §1
A549 [31] = experiment: Downregulation of SNORA9 gene expression in human A549 cells at 2 uM after 48 hrs by microarray analysis relative to control; type: functional; summary of the method: as §1
A549 [32] = experiment: Downregulation of ALDH1L2 gene expression in human A549 cells at 2 uM after 48 hrs by microarray analysis relative to control; type: functional; summary of the method: as §1
[33] = target: Cellular tumor antigen p53 (Homo sapiens) (UniProt P04637); experiment: Activation of p53 in human A549 cells assessed as downregulation of CARS gene expression at 2 uM after 48 hrs by microarray analysis relative to control; type: cell-based; summary of the method: as §1
A549 [34] = experiment: Downregulation of ASNS gene expression in human A549 cells at 2 uM after 48 hrs by microarray analysis relative to control; type: functional; summary of the method: as §1
A549 [35] = experiment: Downregulation of TAS2R30 gene expression in human A549 cells at 2 uM after 48 hrs by microarray analysis relative to control; type: functional; summary of the method: as §1
[36] = target: Cellular tumor antigen p53 (Homo sapiens) (UniProt P04637); experiment: Activation of p53 in human A549 cells assessed as downregulation of STC2 gene expression at 2 uM after 48 hrs by microarray analysis relative to control; type: cell-based; summary of the method: as §1
A549 [37] = experiment: Downregulation of ULBP1 gene expression in human A549 cells at 2 uM after 48 hrs by microarray analysis relative to control; type: functional; summary of the method: as §1
A549 [38] = experiment: Downregulation of GUSBP3 gene expression in human A549 cells at 2 uM after 48 hrs by microarray analysis relative to control; type: functional; summary of the method: as §1
[39] = target: Cellular tumor antigen p53 (Homo sapiens) (UniProt P04637); experiment: Activation of p53 in human A549 cells assessed as downregulation of CHAC1 gene expression at 2 uM after 48 hrs by microarray analysis relative to control; type: cell-based; summary of the method: as §1
A549 [40] = experiment: Induction of apoptosis in human A549 cells at 2 uM after 48 hrs by Annexin V-FITC/ethidium homodimer-3/Hoechst 33342 staining based fluorescence microscopic method; type: functional, cell-based
Summary of the method: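 A549 cells seeded in chamber slides at 2×10^4 cells/well and exposed to 2 μM for 48 h; vehicle control 0.1% DMSO. Cells were washed in binding buffer and stained with FITC-annexin V (apoptotic), ethidium homodimer III (necrotic) and Hoechst 33342 (all nuclei), then imaged by confocal fluorescence microscopy.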

Cellular tumor antigen p53 (Homo sapiens), sequence (P04637 whole entry, looked up): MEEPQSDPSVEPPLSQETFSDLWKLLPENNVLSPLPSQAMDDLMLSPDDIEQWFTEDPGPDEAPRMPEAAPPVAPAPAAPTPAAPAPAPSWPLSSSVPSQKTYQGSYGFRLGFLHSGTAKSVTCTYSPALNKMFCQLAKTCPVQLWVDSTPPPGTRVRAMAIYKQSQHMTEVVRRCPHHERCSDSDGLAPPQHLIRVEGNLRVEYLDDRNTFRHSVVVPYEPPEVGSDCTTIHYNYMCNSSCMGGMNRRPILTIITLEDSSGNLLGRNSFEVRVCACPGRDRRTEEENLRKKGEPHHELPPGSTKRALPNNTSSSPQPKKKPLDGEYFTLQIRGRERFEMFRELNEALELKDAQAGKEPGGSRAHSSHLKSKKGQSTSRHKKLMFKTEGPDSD
T1 sequence (Q09472 whole entry, the tested form may be a part): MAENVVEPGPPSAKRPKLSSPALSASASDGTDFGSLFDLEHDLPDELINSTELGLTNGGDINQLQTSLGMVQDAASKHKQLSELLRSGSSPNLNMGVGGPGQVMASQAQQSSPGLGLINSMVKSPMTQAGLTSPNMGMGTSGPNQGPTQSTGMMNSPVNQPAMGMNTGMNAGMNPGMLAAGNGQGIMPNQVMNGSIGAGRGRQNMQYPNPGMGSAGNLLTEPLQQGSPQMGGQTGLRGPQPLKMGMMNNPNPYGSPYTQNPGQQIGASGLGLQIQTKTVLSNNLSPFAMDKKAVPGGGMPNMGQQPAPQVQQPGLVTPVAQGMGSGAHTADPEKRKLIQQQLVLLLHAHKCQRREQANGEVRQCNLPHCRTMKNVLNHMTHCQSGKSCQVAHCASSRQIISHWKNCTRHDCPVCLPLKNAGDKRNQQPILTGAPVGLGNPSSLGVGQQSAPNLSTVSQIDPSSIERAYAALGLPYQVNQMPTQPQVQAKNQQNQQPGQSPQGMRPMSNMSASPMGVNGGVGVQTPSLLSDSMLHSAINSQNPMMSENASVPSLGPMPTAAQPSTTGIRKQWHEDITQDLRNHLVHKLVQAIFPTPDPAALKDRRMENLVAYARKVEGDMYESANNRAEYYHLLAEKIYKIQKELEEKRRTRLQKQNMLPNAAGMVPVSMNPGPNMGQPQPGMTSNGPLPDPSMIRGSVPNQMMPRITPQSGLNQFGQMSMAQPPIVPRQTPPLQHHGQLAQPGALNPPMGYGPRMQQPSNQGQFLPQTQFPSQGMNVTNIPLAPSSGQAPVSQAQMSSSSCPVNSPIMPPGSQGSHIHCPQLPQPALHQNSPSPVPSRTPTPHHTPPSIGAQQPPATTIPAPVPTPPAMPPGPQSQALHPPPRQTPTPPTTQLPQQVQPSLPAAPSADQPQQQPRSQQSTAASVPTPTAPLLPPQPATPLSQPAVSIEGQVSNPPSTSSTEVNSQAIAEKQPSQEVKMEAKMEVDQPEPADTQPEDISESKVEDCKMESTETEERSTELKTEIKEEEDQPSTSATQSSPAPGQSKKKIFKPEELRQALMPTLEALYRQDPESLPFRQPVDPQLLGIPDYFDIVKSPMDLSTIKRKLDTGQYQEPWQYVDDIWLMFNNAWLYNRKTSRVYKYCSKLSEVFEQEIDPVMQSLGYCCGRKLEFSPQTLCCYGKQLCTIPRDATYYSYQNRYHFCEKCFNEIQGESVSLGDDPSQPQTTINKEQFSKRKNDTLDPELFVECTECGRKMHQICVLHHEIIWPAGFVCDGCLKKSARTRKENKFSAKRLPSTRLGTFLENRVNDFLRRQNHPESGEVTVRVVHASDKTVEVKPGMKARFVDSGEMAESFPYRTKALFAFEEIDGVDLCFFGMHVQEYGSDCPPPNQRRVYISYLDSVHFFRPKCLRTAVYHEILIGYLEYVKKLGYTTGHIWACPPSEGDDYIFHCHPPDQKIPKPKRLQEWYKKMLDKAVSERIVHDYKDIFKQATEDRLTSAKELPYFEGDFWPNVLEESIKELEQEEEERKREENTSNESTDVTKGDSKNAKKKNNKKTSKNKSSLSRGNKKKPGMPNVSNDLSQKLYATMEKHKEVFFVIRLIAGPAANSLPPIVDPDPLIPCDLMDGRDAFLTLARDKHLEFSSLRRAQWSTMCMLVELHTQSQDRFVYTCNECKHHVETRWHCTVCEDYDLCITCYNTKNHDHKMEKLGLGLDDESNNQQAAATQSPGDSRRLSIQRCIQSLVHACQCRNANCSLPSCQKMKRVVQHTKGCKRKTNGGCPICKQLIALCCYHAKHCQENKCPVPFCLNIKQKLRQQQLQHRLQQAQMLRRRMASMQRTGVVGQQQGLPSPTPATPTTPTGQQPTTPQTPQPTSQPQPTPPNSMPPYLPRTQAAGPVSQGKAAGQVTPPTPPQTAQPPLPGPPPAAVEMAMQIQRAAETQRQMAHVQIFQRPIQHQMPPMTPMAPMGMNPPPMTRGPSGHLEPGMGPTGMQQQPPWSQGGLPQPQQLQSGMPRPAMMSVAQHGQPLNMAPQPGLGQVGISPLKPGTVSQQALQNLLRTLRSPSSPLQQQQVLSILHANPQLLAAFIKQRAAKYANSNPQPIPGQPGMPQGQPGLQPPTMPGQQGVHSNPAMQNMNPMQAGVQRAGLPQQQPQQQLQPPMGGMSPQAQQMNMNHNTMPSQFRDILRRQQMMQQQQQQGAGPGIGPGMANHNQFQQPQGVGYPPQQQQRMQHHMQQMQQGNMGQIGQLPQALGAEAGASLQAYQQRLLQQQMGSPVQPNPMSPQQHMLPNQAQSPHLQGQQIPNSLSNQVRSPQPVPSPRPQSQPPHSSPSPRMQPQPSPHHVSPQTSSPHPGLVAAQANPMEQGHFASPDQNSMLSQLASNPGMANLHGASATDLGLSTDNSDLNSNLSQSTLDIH

In the case of `CC(=O)Nc1cc(C(=O)Nc2cn(C)c(C(=O)Nc3cn(C)c(C(=O)Nc4cc(C(=O)NCCCC(=O)Nc5cc(C(=O)Nc6cc(C(=O)Nc7cc(C(=O)Nc8cc(C(=O)NCCCN(C)C)n(C)c8)n(C)c7)n(C)c6)n(C)c5)n(C)c4)n3)n2)n(C)c1`, the inhibition [1] is reported as “inactive” and the Activity (A549 [2]) is reported as “inactive”.
`CCCCCCCCCCCCCCOc1cc(OCCCCCC(=O)NCCC(=O)Nc2cc(C(=O)Nc3cn(C)c(C(=O)Nc4cn(C)c(C(=O)Nc5cc(C(=O)NCCCC(=O)Nc6cc(C(=O)Nc7cc(C(=O)Nc8cc(C(=O)Nc9cc(C(=O)O)n(C)c9)n(C)c8)n(C)c7)n(C)c6)n(C)c5)n4)n3)n(C)c2)cc(O)c1C(=O)O` was tested, and the inhibition [3] was “Dose-dependent effect”.
`CC1=NN(c2ccc(C(=O)NCCOCCOCC(=O)NCCC(=O)Nc3cn(C)c(C(=O)Nc4cc(C(=O)Nc5cn(C)c(C(=O)Nc6cn(C)c(C(=O)NCCCC(=O)Nc7cc(C(=O)Nc8cc(C(=O)Nc9cc(C(=O)Nc%10cc(C(=O)NCCCN(C)C)n(C)c%10)n(C)c9)n(C)c8)n(C)c7)n6)n5)n(C)c4)n3)cc2)C(=O)/C1=C/c1ccc(-c2cc(C)c(C)cc2[N+](=O)[O-])o1` was tested, and the ΔTm (dsDNA [4]) was 13.6 °C, the ΔTm (dsDNA [5]) was 20.9 °C and the IC50 [3] was 3.9 to 4.2 µM. For the same compound, the Activity (A549 [2]) was “Active”, the Activity [6] was “inactive” and the Activity [7] was “inactive”. The Activity (A549 [8]) was “inactive”, the Activity [9] was “inactive” and the Activity (A549 [10]) was “inactive”. The Activity (A549 [11]) was “inactive”, the Activity (A549 [12]) was “inactive” and the Activity (A549 [13]) was “inactive”. The Activity [14] was “inactive”, the Activity [15] was “inactive” and the Activity (A549 [16]) was “inactive”. For the same compound, the Activity (A549 [17]) was “inactive”, the Activity [18] was “inactive” and the Activity (A549 [19]) was “inactive”. For the same compound, the Activity (A549 [20]) was “inactive”, the Activity [21] was “inactive” and the Activity (A549 [22]) was “inactive”. For the same compound, the Activity [23] was “inactive”, the Activity [24] was “inactive” and the Activity [25] was “inactive”. For the same compound, the Activity (A549 [26]) was “inactive”, the Activity (A549 [27]) was “inactive” and the Activity (A549 [28]) was “inactive”. For the same compound, the Activity [29] was “inactive”, the Activity (A549 [30]) was “inactive” and the Activity (A549 [31]) was “inactive”. The Activity (A549 [32]) was “inactive”, the Activity [33] was “inactive” and the Activity (A549 [34]) was “inactive”. For the same compound, the Activity (A549 [35]) was “inactive”, the Activity [36] was “inactive” and the Activity (A549 [37]) was “inactive”. The Activity (A549 [38]) was “inactive”, the Activity [39] was “inactive” and the Activity (A549 [40]) was “inactive”.
`CC1=NN(c2ccc(C(=O)NCCOCCOCC(=O)NCCOCCOCC(=O)Nc3cc(C(=O)Nc4cn(C)c(C(=O)Nc5cn(C)c(C(=O)Nc6cc(C(=O)NCCCC(=O)Nc7cc(C(=O)Nc8cc(C(=O)Nc9cc(C(=O)Nc%10cc(C(=O)NCCCN(C)C)n(C)c%10)n(C)c9)n(C)c8)n(C)c7)n(C)c6)n5)n4)n(C)c3)cc2)C(=O)/C1=C/c1ccc(-c2cc(C)c(C)cc2[N+](=O)[O-])o1` gave a ΔTm (dsDNA [4]) of 18.4 °C, a ΔTm (dsDNA [5]) of 12.2 °C and an IC50 [3] of 3.9 to 4.2 µM. For the same compound, the Activity (A549 [2]) was “Active”.
